Test results as given in ChEMBL document CHEMBL1138836, “4-[5-Fluoro-3-[4-(2-methyl-1H-imidazol-1-yl)benzyloxy]phenyl]-3,4,5,6- tetrahydro-2H-pyran-4-carboxamide, an orally active inhibitor of 5-lipoxygenase with improved pharmacokinetic and toxicology characteristics” (J Med Chem, 2004).

Tests used:
[1] = molecular target: T1, Polyunsaturated fatty acid 5-lipoxygenase (Homo sapiens, UniProt P09917); assay: Inhibition of 5-Lipoxygenase (5-LO) of human whole blood (HWB); type: tissue-based
T1 sequence (P09917 whole entry): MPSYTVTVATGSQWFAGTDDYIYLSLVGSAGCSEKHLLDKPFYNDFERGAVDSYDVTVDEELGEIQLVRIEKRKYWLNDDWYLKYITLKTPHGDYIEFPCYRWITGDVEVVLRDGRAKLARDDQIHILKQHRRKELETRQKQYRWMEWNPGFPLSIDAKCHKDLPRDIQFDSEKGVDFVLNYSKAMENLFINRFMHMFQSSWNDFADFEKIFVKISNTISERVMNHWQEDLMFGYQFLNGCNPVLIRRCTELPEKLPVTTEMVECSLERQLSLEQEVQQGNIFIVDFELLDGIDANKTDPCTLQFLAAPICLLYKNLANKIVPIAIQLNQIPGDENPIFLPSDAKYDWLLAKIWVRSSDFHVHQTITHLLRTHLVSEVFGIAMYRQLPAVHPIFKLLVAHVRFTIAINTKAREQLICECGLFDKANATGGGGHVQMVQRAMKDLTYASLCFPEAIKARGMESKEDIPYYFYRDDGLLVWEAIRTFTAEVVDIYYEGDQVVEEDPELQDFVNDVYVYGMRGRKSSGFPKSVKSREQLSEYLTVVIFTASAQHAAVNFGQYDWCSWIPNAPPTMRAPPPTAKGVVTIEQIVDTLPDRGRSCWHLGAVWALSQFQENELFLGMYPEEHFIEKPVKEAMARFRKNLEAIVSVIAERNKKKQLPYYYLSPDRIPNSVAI

Mus musculus = assay: In vivo potency was determined after oral administration to mice by the PAF (platelet activating factor) induced thrombosis assay; type: functional
Method in brief: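 Male […] mice were dosed orally, then given platelet activating factor to induce thrombosis. ED50 reported in mg/kg.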

[2] = Bioavailability of compound at 3 mg/kg in guinea pig […]; type: ADME, organism-based, Cavia porcellus; details: in vivo, iv
Method in brief: (§1)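 Oral bioavailability derived from oral and intravenous pharmacokinetic data. Doses: monkey 5 mg/kg oral vs 3 mg/kg iv; rat and guinea pig 10 mg/kg oral vs 3 mg/kg iv.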

[3] = Bioavailability of compound at 3 mg/kg in monkey […]; type: ADME, organism-based; details: cercopithecidae, in vivo, iv; method in brief: as §1
[4] = Oral bioavailability of compound at 5 mg/kg in monkey; type: ADME, organism-based; details: cercopithecidae, in vivo; method in brief: as §1
[5] = Maximum concentration of compound found in plasma at 5 mg/kg after oral administration; type: ADME, organism-based; set-up: dose 5 mg/kg, route oral; details: cercopithecidae
Method in brief: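 Male cynomolgus monkeys, three animals, single 5 mg/kg oral dose with plasma concentration followed over time. Values are mean ± SEM (n = 3), Cmax in μg/mL.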

[6] = Bioavailability of compound at 10 mg/kg in rat after oral administration; type: ADME, organism-based; details: in vivo; method in brief: as §1
[7] = Bioavailability of compound at 3 mg/kg in rat […]; type: ADME, organism-based; details: in vivo, iv; method in brief: as §1
[8] = Bioavailability of compound at 10 mg/kg in guinea pig after oral administration; details: in vivo

CCOC1(c2cc(F)cc(OCc3ccc(-n4ccnc4C)cc3)c2)CCOCC1
IC50 [1]: 80 nM | ED50 (Mus musculus): 5 mg/kg

Cc1nccn1-c1ccc(COc2cc(F)cc(C3(C(N)=O)CCOCC3)c2)cc1
bioavailability [2]: 108% | IC50 [1]: 340 nM | bioavailability [3]: 88% | bioavailability [4]: 88% | Cmax [5]: 1570 ng/mL | bioavailability [6]: 102% | bioavailability [7]: 102% | bioavailability [8]: 108%

Cc1nccn1-c1ccc(COc2cc(F)cc(C3(C(=O)O)CCOCC3)c2)cc1
IC50 [1]: > 1000 nM

CSC1(c2cc(F)cc(OCc3ccc(-n4ccnc4C)cc3)c2)CCOCC1
IC50 [1]: 72 nM | ED50 (Mus musculus): 5 mg/kg

Cc1nccn1-c1ccc(COc2cc(F)cc(C3(S(C)(=O)=O)CCOCC3)c2)cc1
IC50 [1]: > 1000 nM

COC1(c2cc(F)cc(OCc3ccc(-n4ccnc4C)cc3)c2)CCOCC1
IC50 [1]: 60 nM | ED50 (Mus musculus): 2 mg/kg

CCOC(=O)C1(c2cc(F)cc(OCc3ccc(-n4ccnc4C)cc3)c2)CCOCC1
IC50 [1]: 200 nM | ED50 (Mus musculus): 16 mg/kg

CC(=O)C1(c2cc(F)cc(OCc3ccc(-n4ccnc4C)cc3)c2)CCOCC1
IC50 [1]: 130 nM | ED50 (Mus musculus): 12 mg/kg

CNC(=O)C1(c2cc(F)cc(OCc3ccc(-n4ccnc4C)cc3)c2)CCOCC1
IC50 [1]: 280 nM | ED50 (Mus musculus): 13 mg/kg

Cc1nccn1-c1ccc(COc2cc(F)cc(C3(O)CCOCC3)c2)cc1
IC50 [1]: > 1000 nM

Cc1nccn1-c1ccc(COc2cc(F)cc(C3(C(=O)N(C)C)CCOCC3)c2)cc1
IC50 [1]: 810 nM | ED50 (Mus musculus): > 20 mg/kg

Cc1nccn1-c1ccc(COc2cc(F)cc(C3([S+](C)[O-])CCOCC3)c2)cc1 (stereo unspecified)
IC50 [1]: > 1000 nM
